Assay results reported in ChEMBL document CHEMBL2062406, “Fluorocyclopentenyl-cytosine with broad spectrum and potent antitumor activity” (J Med Chem, 2012).
pIC50: −log10 of the molar value. Calls of active or inactive are those of the source. No cut-off for these calls is given here.

Experiments:
[1] = test system: PC-3; experiment: Antitumor activity against human PC3 cells by SRB method; type: functional, cell-based
[2] = test system: HT-29; experiment: Antitumor activity against human HT-29 cells by SRB method; type: functional, cell-based
[3] = test system: LNCaP; experiment: Antitumor activity against human LNCAP cells at 1 uM by SRB method; type: functional, cell-based
[4] = test system: PANC-1; experiment: Antitumor activity against human PANC1 cells at 1 uM by SRB method; type: functional, cell-based
[5] = test system: SK-MEL-28; experiment: Antitumor activity against human SK-MEL-28 cells by SRB method; type: functional, cell-based
[6] = test system: HCT-116; experiment: Antitumor activity against human HCT116 cells by SRB method; type: functional, cell-based
[7] = test system: MDA-MB-231; experiment: Antitumor activity against human MDA-MB-231 cells at 1 uM by SRB method; type: functional, cell-based
[8] = test system: MCF7; experiment: Antitumor activity against human MCF7 cells at 1 uM by SRB method; type: functional, cell-based
[9] = test system: MCF7; experiment: Antitumor activity against human MCF7 cells by SRB method; type: functional, cell-based
[10] = test system: NCI-H226; experiment: Antitumor activity against human NCI-H226 cells by SRB method; type: functional, cell-based
[11] = test system: A549; experiment: Antitumor activity against human A549 cells xenografted in ip dosed nu/nu mouse assessed as inhibition of tumor volume administered three times a week for 3 weeks; type: functional, organism-based
Method in brief: (§1)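 Male nu/nu mice received 3 × 10⁶ A549 cells subcutaneously in the right flank. Dosing began at about 100 mm³ tumor volume: 3 or 10 mg/kg intraperitoneally, three times a week for three weeks. Tumor volume was measured by caliper every 2−3 days. Percent inhibition of tumor volume was calculated against a vehicle-treated control group.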

[12] = test system: A549; experiment: Antitumor activity against human A549 cells xenografted in nu/nu mouse assessed as inhibition of tumor volume at 10 mg/kg, ip administered three times a week for 3 weeks; type: functional; conditions: 504 h, route intraperitoneal; method in brief: as §1
[13] = test system: Mus musculus; experiment: Toxicity in nu/nu mouse xenografted with human A549 cells assessed as change in body weight 3 to 10 mg/kg, ip administered three times a week for 3 weeks; type: organism-based; parameters: dose 3-10 mg/kg, route intraperitoneal; conditions: in vivo, 504 h
Method in brief: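 Mouse body weight was monitored throughout in male nu/nu mice bearing subcutaneous A549 flank xenografts (3 × 10⁶ cells). These mice received 3 or 10 mg/kg intraperitoneally three times a week for three weeks, starting when tumors reached about 100 mm³, and were compared with vehicle controls.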

[14] = test system: A549; experiment: Antitumor activity against human A549 cells at 1 uM by SRB method; type: functional, cell-based
[15] = test system: A549; experiment: Antitumor activity against human A549 cells xenografted in ip dosed nu/nu mouse assessed as tumor growth inhibition administered three times a week for 3 weeks; type: functional, organism-based; method in brief: as §1
[16] = test system: PC-3; experiment: Antitumor activity against human PC3 cells at 1 uM by SRB method; type: functional, cell-based
[17] = test system: HCT-116; experiment: Antitumor activity against human HCT116 cells at 1 uM by SRB method; type: functional, cell-based
[18] = test system: HT-29; experiment: Antitumor activity against human HT-29 cells at 1 uM by SRB method; type: functional, cell-based
[19] = test system: HeLa; experiment: Antitumor activity against human HeLa cells at 1 uM by SRB method; type: functional, cell-based
[20] = test system: MDA-MB-231; experiment: Antitumor activity against human MDA-MB-231 cells by SRB method; type: functional, cell-based
[21] = (§2) Antitumor activity against human UMRC2 cells by SRB method; type: functional, cell-based
[22] = test system: K562; experiment: Antitumor activity against human K562 cells at 1 uM by SRB method; type: functional, cell-based
[23] = test system: NCI-H226; experiment: Antitumor activity against human NCI-H226 cells at 1 uM by SRB method; type: functional, cell-based
[24] = test system: A549; experiment: Antitumor activity against human A549 cells by SRB method; type: functional, cell-based
[25] = test system: OVCAR-3; experiment: Antitumor activity against human OVCAR3 cells by SRB method; type: functional, cell-based
[26] = test system: LNCaP; experiment: Antitumor activity against human LNCAP cells by SRB method; type: functional, cell-based
[27] = test system: HeLa; experiment: Antitumor activity against human HeLa cells by SRB method; type: functional, cell-based
[28] = test system: K562; experiment: Antitumor activity against human K562 cells by SRB method; type: functional, cell-based
[29] = test system: SK-MEL-28; experiment: Antitumor activity against human SK-MEL-28 cells at 1 uM by SRB method; type: functional, cell-based
[30] = test system: A549; experiment: Antitumor activity against human A549 cells xenografted in nu/nu mouse assessed as inhibition of tumor volume at 3 mg/kg, ip administered three times a week for 3 weeks; type: functional; conditions: 504 h, route intraperitoneal; method in brief: as §1
[31] = test system: HepG2; experiment: Antitumor activity against human HepG2 cells by SRB method; type: functional, cell-based
[32] = test system: U-251; experiment: Antitumor activity against human U251 cells by SRB method; type: functional, cell-based
[33] = test system: HepG2; experiment: Antitumor activity against human HepG2 cells at 1 uM by SRB method; type: functional, cell-based
[34] = test system: MDA-MB-231; experiment: Inhibition of DNMT-1 protein human expression in MDA-MB-231 cells after 24 hrs by Western blot analysis; type: functional, cell-based
Method in brief: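 MDA-MB-231 cells were exposed to 0, 1, 1.5, 2 or 5 μM for 24 h. DNMT-1 protein was detected by Western blot, with actin as the loading control. Blots are representative of two independent cell cultures.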

[35] = test system: U-251; experiment: Antitumor activity against human U251 cells at 1 uM by SRB method; type: functional, cell-based
[36] = test system: A549; experiment: Antitumor activity against human A549 cells xenografted in ip dosed nu/nu mouse assessed as inhibition of tumor weight administered three times a week for 3 weeks; type: functional, organism-based
Method in brief: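 Male nu/nu mice carried subcutaneous right-flank A549 xenografts (3 × 10⁶ cells). Treatment started at about 100 mm³ with 3 or 10 mg/kg intraperitoneally, three times weekly for three weeks. Tumors were excised and weighed on day 38. Comparison was with the vehicle control group, with significance at p < 0.05 or p < 0.01.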

[37] = test system: OVCAR-3; experiment: Antitumor activity against human OVCAR3 cells at 1 uM by SRB method; type: functional, cell-based
[38] = test system: UMRC2; experiment: Antitumor activity against human UMRC2 cells at 1 uM by SRB method; type: functional, cell-based
[39] = test system: MKN-45; experiment: Antitumor activity against human MKN45 cells at 1 uM by SRB method; type: functional, cell-based
[40] = test system: MKN-45; experiment: Antitumor activity against human MKN45 cells by SRB method; type: functional, cell-based
[41] = test system: UMRC2; experiment: as §2; type: functional, cell-based
[42] = test system: PANC-1; experiment: Antitumor activity against human PANC1 cells by SRB method; type: functional, cell-based

For `Nc1ccn([C@@H]2C(F)=C(CO)[C@@H](O)[C@H]2O)c(=O)n1` [RODUCITABINE], the pIC50 [1] was 6.20, the pIC50 [2] was 6.55 and the Activity [3] was “Active”. For the same compound, the Activity [4] was “Active”, the pIC50 [5] was 5.86 and the pIC50 [6] was 6.72. For the same compound, the Activity [7] was “Active”, the Activity [8] was “Active” and the pIC50 [9] was 6.47. The pIC50 [10] was 6.60, the inhibition [11] was “Dose-dependent effect” and the inhibition in vivo at 10 mg/kg [12] was 58.1%. The Activity [13] was “Non-toxic”, the Activity [14] was “Active” and the inhibition [15] was “Dose-dependent effect”. The Activity [16] was “Active”, the Activity [17] was “Active” and the Activity [18] was “Active”. The Activity [19] was “Active”, the pIC50 [20] was 6.74 and the pIC50 [21] was 6.08. For the same compound, the Activity [22] was “Active”, the Activity [23] was “Active” and the pIC50 [24] was 6.30. For the same compound, the pIC50 [25] was 6.10, the pIC50 [26] was 5.57 and the pIC50 [27] was 5.87. For the same compound, the pIC50 [28] was 6.09, the Activity [29] was “Active” and the inhibition in vivo at 3 mg/kg [30] was 31.8%. The pIC50 [31] was 6.10, the pIC50 [32] was 6.08 and the Activity [33] was “Active”. For the same compound, the inhibition [34] was “Dose-dependent effect”, the Activity [35] was “Active” and the inhibition [36] was “Dose-dependent effect”. The Activity [37] was “Active”, the Activity [38] was “Active” and the Activity [39] was “Active”. The pIC50 [40] was 6.47.

For `Nc1ccn([C@H]2C[C@H](O)C(CO)=C2F)c(=O)n1`, the Activity [1] was “inactive”, the Activity [2] was “inactive” and the Activity [5] was “inactive”. For the same compound, the Activity [6] was “inactive”, the Activity [9] was “inactive” and the Activity [10] was “inactive”. The Activity [20] was “inactive”, the Activity [41] was “inactive” and the Activity [24] was “inactive”. The Activity [25] was “inactive”, the Activity [26] was “inactive” and the Activity [27] was “inactive”. For the same compound, the Activity [28] was “inactive”, the Activity [42] was “inactive” and the Activity [31] was “inactive”. The Activity [32] was “inactive” and the Activity [40] was “inactive”.

Compound `Nc1ccn([C@@H]2O[C@H](CO)[C@@H](O)C2(F)F)c(=O)n1` [GEMCITABINE] has an inhibition in vivo at 10 mg/kg [12] of 76.7%.
